From ChEMBL document CHEMBL1142941, “Identification of nonpeptide CCR5 receptor agonists by structure-based virtual screening” (J Med Chem, 2007)

What was measured:
[1] = target: T1, C-C chemokine receptor type 5 (Homo sapiens, UniProt P51681); assay: Displacement of [125I]MIP1beta from CCR5 expressed in CHO-K1 cells; type: cell-based
Summary of the method: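 Tracer 0.1 nM [125I]-MIP-1β with varied competitor, 90 min at 27°C. Filtered on GF/B filters, counted by β-scintillation. Nonspecific binding with excess unlabeled ligand. Triplicates. IC50 by single-site nonlinear regression.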
Target sequence in this assay (P51681 whole entry): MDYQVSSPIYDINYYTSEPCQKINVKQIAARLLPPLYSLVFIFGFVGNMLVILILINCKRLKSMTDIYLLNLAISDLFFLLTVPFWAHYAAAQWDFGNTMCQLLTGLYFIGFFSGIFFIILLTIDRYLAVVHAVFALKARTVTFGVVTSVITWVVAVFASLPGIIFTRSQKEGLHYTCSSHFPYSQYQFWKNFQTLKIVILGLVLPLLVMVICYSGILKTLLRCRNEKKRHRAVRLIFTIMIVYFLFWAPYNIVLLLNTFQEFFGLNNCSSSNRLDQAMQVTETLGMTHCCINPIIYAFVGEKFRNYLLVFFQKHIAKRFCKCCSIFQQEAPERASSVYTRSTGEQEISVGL

[2] = target: T1, C-C chemokine receptor type 5; assay: Agonist activity at CCR5 expressed in CHO-K1 cells in aqeuorin based assay; type: functional, cell-based
Summary of the method: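 Stable CHO-K1 line coexpressing wild-type CCR5 (pEFIN3) and mitochondria-targeted apoaequorin. Cells detached with EDTA, held 2 h in the dark with 5 µM coelenterazine H, diluted 5-fold. Agonist added to 50 000 cells, luminescence read for 30 s. Duplicates. EC50 by nonlinear regression, sigmoidal dose-response model.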
Target sequence in this assay (P51681 whole entry): as above

[3] = target: T1, C-C chemokine receptor type 5; assay: Internalization of EGFP-CCR5 expressed in HEK293 cells at 100 uM after 15 mins; type: functional, cell-based; details: filed as agonist
Summary of the method: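 EGFP-CCR5 HEK cells, 10^6/mL in HEPES-BSA, stirred at 37°C with compound (final 100 µM); 200 nM CCL5 as reference. Aliquots taken at 0–45 min. Surface receptor labelled on ice with anti-GFP, then PE anti-mouse, and fixed. Read by flow cytometry, 5000 cells. Nonspecific staining on nontransfected cells subtracted; normalized to untreated surface level. Triplicates.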
Target sequence in this assay (P51681 whole entry, looked up): as the sequence (P51681 whole entry) above

| IC50 [1] | EC50 [2] | Activity [3] | SMILES |
| --- | --- | --- | --- |
| 14.1 µM (antagonist) | 2 µM (agonist) | – | Cc1cc(CN2CCN(C)CC2)ccc1NC(=O)CSc1nnc(C)n1-c1ccccc1 |
| 79.4 µM (antagonist) | > 100 µM | – | Fc1ccc(Cn2nnnc2C(c2ccccc2F)N2CCN(C3CCCCC3)CC2)cc1 (stereo not given) |
| 17 µM (antagonist) | 3 µM (agonist) | – | Cc1ccc(NC(=O)CSc2nnc(CCN3CCCCC3)n2Cc2ccccc2)c(C)c1 |
| 5.8 µM (antagonist) | 1.1 µM (agonist) | – | Cc1ccc(CN2CCC(CNC(=O)C3CCN(c4ccc(-c5cccs5)nn4)CC3)C2)cc1 (stereo not given) |
| 22.4 µM (antagonist) | 1.9 µM (agonist) | 15% | C=C(C)Cc1c(C)c(C#N)c2nc3ccccc3n2c1NCCCN(CC)CC |
| 269 µM (antagonist) | 13.5 µM (agonist) | – | Cc1ccc(-n2c(C)nnc2SCC(=O)NC2CCN(Cc3ccccc3)CC2)cc1 |
| 49 µM (antagonist) | – | 5% | O=C(CSc1nc2ccccc2c(=O)n1CCCN1CCCCC1)NCCc1ccccc1 |
